From PMC5648736 (Clinical Pharmacokinetics, 2017)
Like-named read-outs stand apart in the source and are kept apart here. Marks after values point to notes of the source that are not given here.

Columns and labels:
[1] = cited from earlier work
[2] = Safety of initial single dose semaglutide 10 µg/kg; type: in vivo, human
How it was run: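 Initial cohort received a single weight-based dose, with ESRD subjects dosed 1–24 h after haemodialysis. Safety was judged from reported AEs, serious AEs, and gastrointestinal frequency and severity. Hypoglycaemia was classed as major, minor or symptoms-only by ability to self-treat and a 3.1 mmol/L plasma glucose cut-off. This cohort was evaluated for safety only and excluded from pharmacokinetic analysis.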

[3] = Safety and tolerability of single dose semaglutide 0.5 mg; type: in vivo, human; conditions: single SC 0.5 mg
How it was run: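 Single 0.5 mg subcutaneous injection into the thigh by pen. ESRD subjects were dosed 1–24 h after haemodialysis, with no dialysis for 48 h after. Monitoring covered AEs, physical exam, ECG, vital signs, plasma glucose and clinical labs (biochemistry, haematology, urinalysis). TEAEs counted from dosing day to follow-up +14 days (~5 weeks). Hypoglycaemia: major = unable to self-treat; minor = self-treated with glucose <3.1 mmol/L. Descriptive statistics.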

[4] = type: in vivo, human; conditions: for AUC∞ estimated ratio (95% CI): unadjusted ANCOVA; for C max estimated ratio (90% CI): unadjusted; for t ½: geometric mean (CV%)
[5] = single dose 10 µg/kg, six subjects
[6] = ESRD vs normal, adjusted for age, sex, log(weight), single SC 0.5 mg
[7] = mild RI vs normal, adjusted for age, sex, log(weight), single SC 0.5 mg
[8] = moderate RI vs normal, adjusted for age, sex, log(weight), single SC 0.5 mg
[9] = severe RI vs normal, adjusted for age, sex, log(weight), single SC 0.5 mg

Question: For `CC[C@H](C)[C@H](NC(=O)[C@H](Cc1ccccc1)NC(=O)[C@H](CCC(=O)O)NC(=O)[C@H](CCCCNC(=O)COCCOCCNC(=O)COCCOCCNC(=O)CC[C@H](NC(=O)CCCCCCCCCCCCCCCCC(=O)O)C(=O)O)NC(=O)[C@H](C)NC(=O)[C@H](C)NC(=O)[C@H](CCC(N)=O)NC(=O)CNC(=O)[C@H](CCC(=O)O)NC(=O)[C@H](CC(C)C)NC(=O)[C@H](Cc1ccc(O)cc1)NC(=O)[C@H](CO)NC(=O)[C@H](CO)NC(=O)[C@@H](NC(=O)[C@H](CC(=O)O)NC(=O)[C@H](CO)NC(=O)[C@@H](NC(=O)[C@H](Cc1ccccc1)NC(=O)[C@@H](NC(=O)CNC(=O)[C@H](CCC(=O)O)NC(=O)C(C)(C)NC(=O)[C@@H](N)Cc1cnc[nH]1)[C@@H](C)O)[C@@H](C)O)C(C)C)C(=O)N[C@@H](C)C(=O)N[C@@H](Cc1c[nH]c2ccccc12)C(=O)N[C@@H](CC(C)C)C(=O)N[C@H](C(=O)N[C@@H](CCCNC(=N)N)C(=O)NCC(=O)N[C@@H](CCCNC(=N)N)C(=O)NCC(=O)O)C(C)C` [semaglutide, Semaglutide], which “t ½ in humans” value [1] is on record?
Answer: approximately 1 week

Question: And the “tolerability as starting dose” value ([2]; single dose 10 µg/kg (0.7–1.2 mg), six subjects (three severe RI, three ESRD))?
Answer: not considered a tolerable starting dose

Question: And the “minor or symptoms-only hypoglycemia” value [2, 5]?
Answer: three experienced minor or symptoms-only hypoglycemia

Question: What about the “significant nausea and/or vomiting” value [2, 5] of the same compound?
Answer: five experienced significant nausea and/or vomiting

Question: And the “vital signs, electrocardiogram, physical examinations, clinical laboratory assessments” value ([3]; all groups)?
Answer: No clinically significant values or appreciable changes

Question: And the “serious or severe TEAEs” value ([3]; all groups, n=56)?
Answer: none were serious or severe

Question: What about the minor hypoglycemia ([3]; moderate RI and ESRD groups) of the same compound?
Answer: one subject with moderate RI and one with ESRD experienced minor hypoglycemia

Question: And the symptoms-only hypoglycemia ([3]; moderate RI group)?
Answer: two subjects in the moderate RI group experienced symptoms-only hypoglycemia

Question: And the major hypoglycemic events ([3]; one subject with severe RI without type 2 diabetes)?
Answer: two major hypoglycemic events

Question: And the “AUC48 ratio (ESRD group/normal renal function group), adjusted” value ([4]; 0–48 h, without hemodialysis, adjusted for age, sex, body weight, (90% CI))?
Answer: 0.81

Question: And the “AUC48–96 ratio (ESRD group/normal renal function group), adjusted” value ([4]; 48–96 h, with hemodialysis, adjusted for age, sex, body weight, (90% CI))?
Answer: 0.93

Question: What about the “effect of hemodialysis on pharmacokinetics” value ([4]; ESRD group, AUC48 vs AUC48–96 ratios) of the same compound?
Answer: hemodialysis did not appear to affect the pharmacokinetics

Question: What about the “AUC∞ estimated ratio (95% CI)” value ([4]; ESRD vs normal renal function, single SC 0.5 mg) of the same compound?
Answer: 0.99 (0.82–1.19)

Question: And the “AUC∞ estimated ratio (95% CI), adjusted analysis” value [4, 6]?
Answer: 1.10 (0.94–1.28)

Question: And the “C max estimated ratio (90% CI), adjusted analysis” value [4, 6]?
Answer: 0.82 (0.66–1.01)

Question: And the “C max estimated ratio (90% CI)” value ([4]; ESRD vs normal, single SC 0.5 mg)?
Answer: 0.72 (0.57–0.91)

Question: And the “t ½” value ([4]; ESRD, single SC 0.5 mg, n=9)?
Answer: 243 (19)^b h

Question: And the “C max lower in subjects with RI than in subjects with normal renal function” value ([4]; all RI groups, adjusted for age, sex, log(weight), single SC 0.5 mg)?
Answer: 10–20%

Question: And the “AUC∞ estimated ratio (95% CI)” value ([4]; mild RI vs normal renal function, single SC 0.5 mg)?
Answer: 1.01 (0.83–1.21)

Question: And the “AUC∞ estimated ratio (95% CI), adjusted analysis” value [4, 7]?
Answer: 0.99 (0.85–1.16)

Question: What about the “C max estimated ratio (90% CI), adjusted analysis” value [4, 7] of the same compound?
Answer: 0.90 (0.73–1.11)

Question: What about the “C max estimated ratio (90% CI)” value ([4]; mild RI vs normal, single SC 0.5 mg) of the same compound?
Answer: 0.95 (0.76–1.20)

Question: What about the “t ½” value ([4]; mild RI, single SC 0.5 mg, n=9) of the same compound?
Answer: 169 (14)^b h

Question: And the “mean C max across the other groups” value ([4]; mild, moderate and severe RI groups, single SC 0.5 mg)?
Answer: 9.0 to 9.8 nM

Question: And the “AUC∞ estimated ratio (95% CI)” value ([4]; moderate RI vs normal renal function, single SC 0.5 mg)?
Answer: 1.15 (0.96–1.38)

Question: What about the “AUC∞ estimated ratio (95% CI), adjusted analysis” value [4, 8] of the same compound?
Answer: 1.07 (0.91–1.27)

Question: And the “C max estimated ratio (90% CI), adjusted analysis” value [4, 8]?
Answer: 0.79 (0.64–0.99)

Question: And the “C max estimated ratio (90% CI)” value ([4]; moderate RI vs normal, single SC 0.5 mg)?
Answer: 0.88 (0.70–1.10)

Question: And the “t ½” value ([4]; moderate RI, single SC 0.5 mg, n=10)?
Answer: 201 (14)^c h

Question: And the “t max range across the groups” value ([4]; range of group medians, single SC 0.5 mg)?
Answer: 24 to 51 h

Question: What about the “AUC∞ estimated ratio (95% CI)” value ([4]; severe RI vs normal renal function, single SC 0.5 mg) of the same compound?
Answer: 1.22 (1.02–1.47)

Question: And the “AUC∞ estimated ratio (95% CI), adjusted analysis” value [4, 9]?
Answer: 1.13 (0.97–1.32)

Question: And the “C max estimated ratio (90% CI), adjusted analysis” value [4, 9]?
Answer: 0.86 (0.70–1.06)

Question: And the “C max estimated ratio (90% CI)” value ([4]; severe RI vs normal, single SC 0.5 mg)?
Answer: 0.95 (0.75–1.19)

Question: What about the increase in exposure ([4]; subjects with CLCR 10 mL/min versus CLCR 90 mL/min, from slope −0.06) of the same compound?
Answer: 14%
